# Results published in PubChem BioAssay.
# The source made the active and inactive calls.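 The calls were made as follows, unless noted: active = viability at or under a set limit in both replicates, limit being median viability minus 3 SD (cut at about 48% in these data, passing the limit was not always enough); inconclusive = at or under the limit in just one replicate; inactive = at or above the limit in both replicates.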
# Experiments:
# [1] = Her2 expression decrease, cell viability multiplex – SKBR3 breast tumor cells, AlphaScreen, ATP viability, primary screen (AID 461;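 active = Her2 level under about 52% in both replicate screens, with viability over 70% of control, limit read from the data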;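 as to Her2 level: lower value means less Her2 protein in the cells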;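 as to viability: percent of carrier control wells set as 100% viability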); details: SKBR3 Her2 protein level, 18-24 h, measured here: SKBR3 viability, ATP luminescence, at 10 µM
# [2] = target: Receptor tyrosine-protein kinase erbB-2 (Homo sapiens) (UniProt P04626); test: as above; details: 18-24 h, at 10 µM, stronger effect = lower value
# Chain of Receptor tyrosine-protein kinase erbB-2 (Homo sapiens) (P04626 whole entry, looked up): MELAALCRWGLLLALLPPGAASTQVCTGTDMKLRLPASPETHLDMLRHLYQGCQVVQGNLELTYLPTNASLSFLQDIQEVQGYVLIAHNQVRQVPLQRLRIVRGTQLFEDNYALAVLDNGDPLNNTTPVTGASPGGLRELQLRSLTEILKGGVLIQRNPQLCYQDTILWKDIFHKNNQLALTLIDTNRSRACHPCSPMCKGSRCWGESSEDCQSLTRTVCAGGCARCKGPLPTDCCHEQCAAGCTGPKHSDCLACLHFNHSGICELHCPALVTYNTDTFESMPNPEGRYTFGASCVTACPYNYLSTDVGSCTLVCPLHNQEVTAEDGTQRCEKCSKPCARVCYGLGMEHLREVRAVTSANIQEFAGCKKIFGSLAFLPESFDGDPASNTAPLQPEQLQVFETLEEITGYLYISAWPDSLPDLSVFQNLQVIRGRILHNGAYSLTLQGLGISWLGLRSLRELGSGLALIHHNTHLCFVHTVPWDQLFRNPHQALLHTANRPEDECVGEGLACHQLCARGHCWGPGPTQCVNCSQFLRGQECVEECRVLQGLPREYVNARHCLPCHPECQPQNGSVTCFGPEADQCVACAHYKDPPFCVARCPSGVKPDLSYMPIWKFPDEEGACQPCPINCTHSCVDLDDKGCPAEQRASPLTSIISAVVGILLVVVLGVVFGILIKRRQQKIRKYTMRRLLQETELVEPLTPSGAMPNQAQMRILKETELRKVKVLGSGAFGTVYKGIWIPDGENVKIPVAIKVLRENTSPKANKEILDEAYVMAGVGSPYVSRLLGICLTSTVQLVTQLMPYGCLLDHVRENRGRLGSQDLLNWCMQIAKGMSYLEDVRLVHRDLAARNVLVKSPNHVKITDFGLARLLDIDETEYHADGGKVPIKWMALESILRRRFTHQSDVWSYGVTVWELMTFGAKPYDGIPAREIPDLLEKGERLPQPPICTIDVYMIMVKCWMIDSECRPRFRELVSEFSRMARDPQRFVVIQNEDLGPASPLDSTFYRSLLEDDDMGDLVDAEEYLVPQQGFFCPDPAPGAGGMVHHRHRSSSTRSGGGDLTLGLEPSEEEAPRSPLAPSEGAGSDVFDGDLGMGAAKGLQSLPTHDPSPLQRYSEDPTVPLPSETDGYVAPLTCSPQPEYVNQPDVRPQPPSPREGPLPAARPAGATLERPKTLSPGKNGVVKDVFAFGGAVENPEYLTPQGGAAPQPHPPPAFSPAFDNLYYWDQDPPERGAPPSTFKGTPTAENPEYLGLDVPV
# [3] = reduced viability of SK-BR-3 breast cancer cells – cell-based, 24 h, human, pilot screen (AID 572;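 active = viability at or below 10% of carrier control in both of two separate runs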;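 also: compound exposure lasted between 18 and 24 h rather than exactly 24 h; 100% = carrier-treated control wells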); details: SK-BR-3 viability, CellTiter-Glo luminescence, at 10 µM, stronger effect = lower value
# [4] = HUVEC growth inhibition – cell-based, human, primary screen (AID 575;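 active = viability at or below 30% in both replicate assays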;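 also: 100% = median of untreated cell wells with 0.1% DMSO on each plate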); details: HUVEC proliferation, CellTiter-Glo luminescence, 72 h; at 10 µM; stronger effect = lower value
# Method in brief: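 Test system: primary human umbilical vein endothelial cells. Quantity: 1250 cells/well. Compound: single 10 µM dose, 0.1% DMSO, from 5x medium stock. Timing: 72 h treatment at 37 °C. Detection: ATP-based CellTiter-Glo luminescent read. Benchmarks: vehicle and MePR control wells. Format: 384-well plates coated with collagen.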
# [5] = H69AR cell proliferation blockers – human, duplicate replicates, primary screen (AID 580); details: H69AR lung tumor cells viability, ATP luminescence, 72 h; at 10 µM; stronger effect = lower value;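 also: 100% = mean luminescence of untreated wells and 0% = no signal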
# [6] = MRP1 drug-resistance reversers in H69AR cells – cell-based, doxorubicin co-treatment, pilot screen (AID 601;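 active = viability loss from added drug above about 55%, and viability with drug at most 40%, in both replicates, limit read from the data, passing the limit was not always enough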); details: CellTiter-Glo, 72 h, at 10 µM; for differential viability (reversal): stronger effect = higher value
# [7] = yeast transport mutant growth inhibition pilot in 384-well plates, post-Golgi transport modulator project (AID 636; in the data active = inhibition above about 31%); details: absorbance 615 nm, about 18 h, stronger effect = higher value
# [8] = growth suppression of yeast trafficking mutant, preliminary HTS, modulators of trafficking downstream of Golgi apparatus project, 1536-format plate, OD 615 nm (AID 637; in the data active = inhibition above about 30%); details: yeast transport mutant growth, absorbance 615 nm, 18 h; stronger effect = higher value
# [9] = H69AR cells + 2 uM doxorubicin, measured here: viability with 2 uM doxorubicin, stronger effect = lower value
# [10] = H69AR cells, compound alone cytotoxicity
SMILES,viability [1] [%],Her2 level [2],viability [3],viability [4],viability [5],differential viability (reversal) ([6]; H69AR cells + 2 uM doxorubicin),"viability [6, 9] [%]","viability [6, 10] [%]",inhibition [7],inhibition [8]
C=CC(O)(C#CCN(CC)CC)c1ccccc1 (stereo not given),96.5,89% (inactive),96.5% (inactive),102% (inactive),99.9% (inactive),10.1% (inactive),89.9,99.9,-2.03% (inactive),-0.63% (inactive)
O=C(CCn1c(=O)sc2ccccc21)NC1=NCCS1,84,96% (inactive),84% (inactive),94.6% (inactive),91.6% (inactive),4.68% (inactive),86.9,91.6,-1.87% (inactive),-6.72% (inactive)
CN(Cc1cccs1)c1ncnc2sccc12,112,78.5% (inactive),112% (inactive),70.7% (inactive),92.4% (inactive),-0.54% (inactive),93,92.4,-4.87% (inactive),1.27% (inactive)
COc1ccc2c(c1)C(=NO)c1cc(OC)ccc1-2,120,61.5% (inactive),120% (inactive),58.5% (inactive),83.8% (inactive),-6.16% (inactive),90,83.8,-8.24% (inactive),2% (inactive)
Cn1nnnc1SCC(=O)N1CCN(c2cccc(Cl)c2)CC1,108,89% (inactive),108% (inactive),97.2% (inactive),85.6% (inactive),8.05% (inactive),77.5,85.6,-1.43% (inactive),-1.11% (inactive)
CC(C)(C)Nc1nc(OCC(F)(F)F)nc(OCC(F)(F)F)n1,108,89% (inactive),108% (inactive),98.8% (inactive),89.1% (inactive),-0.98% (inactive),90.1,89.1,-5.26% (inactive),-10.6% (inactive)
COCCN1Cc2cccc(C(=O)Nc3cccnc3)c2C1=O,106,81% (inactive),106% (inactive),102% (inactive),93.5% (inactive),-4.91% (inactive),98.4,93.5,-6.71% (inactive),1.9% (inactive)
Cc1cc(NC(=O)c2ccc3c(c2)C(=O)N(Cc2cccnc2)C3=O)no1,96.5,110% (inactive),96.5% (inactive),106% (inactive),102% (inactive),0.045% (inactive),102,102,-1.07% (inactive),12.5% (inactive)
COc1ccc2[nH]c(=O)c(CN(CC3CCCO3)C(=O)Nc3ccc(F)cc3)cc2c1 (stereo not given),84.5,113% (inactive),84.5% (inactive),26.1% (active),39.4% (active),-8.38% (inactive),47.8,39.4,-0.68% (inactive),2.46% (inactive)
Cc1ccc(Cn2nnc3c(=O)[nH]c(C4CCN(C(=O)c5cccs5)CC4)nc32)cc1,90.5,84% (inactive),90.5% (inactive),73.4% (inactive),86% (inactive),2.21% (inactive),83.8,86,-3.73% (inactive),-1.94% (inactive)
CC1(C(=O)CSc2nc3ccccc3s2)CCC(=O)O1 (stereo not given),107,89% (inactive),107% (inactive),73.2% (inactive),90.1% (inactive),3.12% (inactive),87,90.1,-7.4% (inactive),-3.17% (inactive)
O=C(Cn1cccc1)N1CCN(C(c2ccccc2)c2ccccc2)CC1,102,87% (inactive),102% (inactive),108% (inactive),91.4% (inactive),-4.55% (inactive),95.9,91.4,-6.76% (inactive),4.33% (inactive)
COc1ccccc1NC(=O)C1=C(C)Nc2nnnn2C1c1ccccc1OC (stereo not given),94,76.5% (inactive),94% (inactive),113% (inactive),98.9% (inactive),10.4% (inactive),88.5,98.9,-4.16% (inactive),-1.5% (inactive)
CCOC(=O)N1CCN(C(=O)CSc2nnc(Cc3ccccc3)o2)CC1,92.5,102% (inactive),92.5% (inactive),76% (inactive),103% (inactive),25.7% (inactive),77.2,103,0.27% (inactive),1.97% (inactive)
CCOCCCNC(=O)C1CCN(C(=O)Nc2ccc(Cl)cc2)CC1,103,92.5% (inactive),103% (inactive),94.7% (inactive),102% (inactive),10.9% (inactive),90.8,102,-5% (inactive),-1% (inactive)
COc1cccc(N2CCN(Cc3cccnc3)CC2)c1,81.5,97.5% (inactive),81.5% (inactive),93% (inactive),87.8% (inactive),-7.62% (inactive),95.4,87.8,-0.38% (inactive),3.33% (inactive)

SMILES,viability [1] [%],Her2 level [2],viability [3],viability [4],viability [5],differential viability (reversal) ([6]; H69AR cells + 2 uM doxorubicin),"viability [6, 9] [%]","viability [6, 10] [%]",inhibition [7],inhibition [8]
CC(=O)NC(Cc1c[nH]c2ccccc12)C(=O)OCC(=O)Nc1cc(C)on1 (stereo not given),91.5,117% (inactive),91.5% (inactive),101% (inactive),97% (inactive),11% (inactive),86,97,3.46% (inactive),-7.83% (inactive)
Cc1cc(O)c(C2(C(F)(F)F)NCCNC2=O)cc1C (stereo not given),100,96% (inactive),100% (inactive),99.5% (inactive),98.8% (inactive),7.08% (inactive),91.7,98.8,-4.61% (inactive),-0.32% (inactive)
CCCCOC(=O)CN1C(=O)c2ccc(C(=O)OCCCC)cc2C1=O,87,94% (inactive),87% (inactive),92.3% (inactive),106% (inactive),10.4% (inactive),95.3,106,-2.97% (inactive),0.82% (inactive)
COc1ccc(-c2cc3nc(C)c(CCC(=O)NCc4ccco4)c(C)n3n2)c(OC)c1,103,91% (inactive),103% (inactive),92.1% (inactive),85.8% (inactive),-2.58% (inactive),88.4,85.8,0.53% (inactive),6.91% (inactive)
c1ccc2c(c1)CNc1ccccc1C2,97.5,90.5% (inactive),97.5% (inactive),73.5% (inactive),93.1% (inactive),-4.85% (inactive),98,93.1,-3.87% (inactive),-3.71% (inactive)
COc1cc(NC(=O)NC(C)(C(F)(F)F)C(F)(F)F)cc(OC)c1OC,138,106% (inactive),138% (inactive),91.1% (inactive),99.5% (inactive),-2.39% (inactive),102,99.5,-4.08% (inactive),11.3% (inactive)
CCN1C(=O)Cc2cc(S(=O)(=O)N3CCOCC3)ccc21,105,110% (inactive),105% (inactive),96.1% (inactive),98% (inactive),-2.08% (inactive),100,98,-6.4% (inactive),-0.63% (inactive)
COCCOc1nc2ccccc2nc1C,126,94% (inactive),126% (inactive),88.4% (inactive),87.6% (inactive),0.7% (inactive),86.9,87.6,-3.55% (inactive),4.19% (inactive)
CN(C)c1ccc(NC(=O)c2cc3c(=O)n4ccccc4nc3n2C)cc1,87.5,72.5% (inactive),87.5% (inactive),97.8% (inactive),80.3% (inactive),-3.47% (inactive),83.8,80.3,-0.54% (inactive),14.1% (inactive)
CCOC(=O)c1cnc(-n2cc(C)cn2)nc1Nc1ccccc1OC,92.5,94% (inactive),92.5% (inactive),80.8% (inactive),60.8% (inactive),-8.94% (inactive),69.8,60.8,-4.55% (inactive),-4.13% (inactive)
Cc1cccc2c1N(CC(=O)OC(C)C)C(=O)C2=O,76.5,103% (inactive),76.5% (inactive),95% (inactive),75.2% (inactive),-3.31% (inactive),78.5,75.2,1.67% (inactive),6.67% (inactive)
O=C(N1CCCCCC1)N1CCN(C(=O)N2CCOCC2)CC1,105,104% (inactive),105% (inactive),94.9% (inactive),98.9% (inactive),5.18% (inactive),93.7,98.9,0.92% (inactive),-8.55% (inactive)
COc1cccc(OC)c1C(=O)N1CCN(S(=O)(=O)c2ccc(C)cc2)CC1,103,108% (inactive),103% (inactive),87.2% (inactive),91.4% (inactive),-5.23% (inactive),96.7,91.4,-7.2% (inactive),-3.28% (inactive)
CCOC(=O)c1c(NC(=O)c2nn(CC)cc2Br)c(C#N)cn1-c1ccccc1,78,90% (inactive),78% (inactive),62.5% (inactive),74.8% (inactive),2.55% (inactive),72.2,74.8,-4.61% (inactive),-6.17% (inactive)
COCCn1c(-c2ccc(OC)c(OC)c2)nc2ccccc21,93,108% (inactive),93% (inactive),105% (inactive),95.8% (inactive),4.81% (inactive),91,95.8,-4.67% (inactive),-5.81% (inactive)
